According to ChEMBL document CHEMBL1145884, “Synthesis and biological activity of novel 1beta-methylcarbapenems with oxyiminopyrrolidinylamide moiety” (2003):
In brackets after ≈: the same amount, converted by molar mass.

Each compound was assayed on Salmonella typhimurium (assay: Compound was evaluated for its antibacterial activity against Salmonella Typhimurium 2). Details: Salmonella enterica.
Type: functional, Salmonella enterica subsp. enterica serovar Typhimurium

Row | Structure (SMILES) | MIC
1 | C[C@@H](O)[C@H]1C(=O)N2C(C(=O)O)=C(S[C@@H]3CN[C@H](C(=O)N(C)C)C3)[C@H](C)[C@H]12 [MEROPENEM] | 0.016 µg/mL (≈ 0.0417 µM)

What follows are compounds tested on Pseudomonas aeruginosa (assay: Antibacterial activity against Pseudomonas aeruginosa 1592E). Details: not given.

Row | Structure (SMILES) | MIC
2 | C[C@@H](O)[C@H]1C(=O)N2C(C(=O)O)=C(S[C@@H]3CN[C@H](C(=O)N(C)C)C3)[C@H](C)[C@H]12 [MEROPENEM] | 0.195 µg/mL (≈ 0.509 µM)

Each compound was assayed on Klebsiella pneumoniae (assay: Compound was evaluated for its antibacterial activity against Klebsiella pneumoniae 4 ESBL). Details: not given.
Type: functional

Row | Structure (SMILES) | MIC
3 | C[C@@H](O)[C@H]1C(=O)N2C(C(=O)O)=C(S[C@@H]3CN[C@H](C(=O)N(C)C)C3)[C@H](C)[C@H]12 [MEROPENEM] | 0.016 µg/mL (≈ 0.0417 µM)

Each compound was assayed on Escherichia coli (assay: Compound was evaluated for its antibacterial activity against Escherichia coli ATCC 25922). Details: not given.
Type: functional

Row | Structure (SMILES) | MIC
4 | C[C@@H](O)[C@H]1C(=O)N2C(C(=O)O)=C(S[C@@H]3CN[C@H](C(=O)N(C)C)C3)[C@H](C)[C@H]12 [MEROPENEM] | 0.016 µg/mL (≈ 0.0417 µM)

What follows are compounds tested on Klebsiella pneumoniae (assay: Compound was evaluated for its antibacterial activity against Klebsiella pneumoniae). Details: not given.

Row | Structure (SMILES) | MIC
5 | C[C@@H](O)[C@H]1C(=O)N2C(C(=O)O)=C(S[C@@H]3CN[C@H](C(=O)N(C)C)C3)[C@H](C)[C@H]12 [MEROPENEM] | 0.06 µg/mL (≈ 0.156 µM)

These compounds were tested on Klebsiella pneumoniae (assay: Compound was evaluated for its antibacterial activity against Klebsiella pneumoniae 6 ESBL). Details: not given.
Type: functional

Row | Structure (SMILES) | MIC
6 | C[C@@H](O)[C@H]1C(=O)N2C(C(=O)O)=C(S[C@@H]3CN[C@H](C(=O)N(C)C)C3)[C@H](C)[C@H]12 [MEROPENEM] | 0.03 µg/mL (≈ 0.0782 µM)

These compounds were tested on Enterobacter cloacae (assay: Antibacterial activity against Enterobacter cloacae 1321E). Details: not given.
Type: functional
How it was run: (§1)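 MIC was determined by agar dilution on Mueller–Hinton medium.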

Row | Structure (SMILES) | MIC
7 | C[C@@H](O)[C@H]1C(=O)N2C(C(=O)O)=C(S[C@@H]3CN[C@H](C(=O)N(C)C)C3)[C@H](C)[C@H]12 [MEROPENEM] | 0.025 µg/mL (≈ 0.0652 µM)

Each compound was assayed on Escherichia coli (assay: Compound was evaluated for its antibacterial activity against Escherichia coli CCARM 1117 MDR). Details: not given.
Type: functional

Row | Structure (SMILES) | MIC
8 | C[C@@H](O)[C@H]1C(=O)N2C(C(=O)O)=C(S[C@@H]3CN[C@H](C(=O)N(C)C)C3)[C@H](C)[C@H]12 [MEROPENEM] | 0.03 µg/mL (≈ 0.0782 µM)

These compounds were tested on Shigella flexneri (assay: Compound was evaluated for its antibacterial activity against Shigella flexneri ATCC 9199). Details: not given.
Type: functional

Row | Structure (SMILES) | MIC
9 | C[C@@H](O)[C@H]1C(=O)N2C(C(=O)O)=C(S[C@@H]3CN[C@H](C(=O)N(C)C)C3)[C@H](C)[C@H]12 [MEROPENEM] | 0.03 µg/mL (≈ 0.0782 µM)

System: Klebsiella pneumoniae
Assay: Compound was evaluated for its antibacterial activity against Klebsiella pneumoniae
Details: not given
Remark: another data set of the same source

Row | Structure (SMILES) | MIC
10 | C[C@@H](O)[C@H]1C(=O)N2C(C(=O)O)=C(S[C@@H]3CN[C@H](C(=O)N(C)C)C3)[C@H](C)[C@H]12 [MEROPENEM] | 0.06 µg/mL (≈ 0.156 µM)

Each compound was assayed on Streptococcus pyogenes (assay: Antibacterial activity against Streptococcus pyogenes 308A). Details: not given.
Type: functional

Row | Structure (SMILES) | MIC
11 | C[C@@H](O)[C@H]1C(=O)N2C(C(=O)O)=C(S[C@@H]3CN[C@H](C(=O)N(C)C)C3)[C@H](C)[C@H]12 [MEROPENEM] | 0.013 µg/mL (≈ 0.0339 µM)

Each compound was assayed on Klebsiella aerogenes (assay: Antibacterial activity against Klebsiella aerogenes 1522E). Details: not given.
Type: functional
How it was run: as §1

Row | Structure (SMILES) | MIC
12 | C[C@@H](O)[C@H]1C(=O)N2C(C(=O)O)=C(S[C@@H]3CN[C@H](C(=O)N(C)C)C3)[C@H](C)[C@H]12 [MEROPENEM] | 0.049 µg/mL (≈ 0.128 µM)

Each compound was assayed on Escherichia coli (assay: Compound was evaluated for its antibacterial activity against Escherichia coli CCARM 1113 MDR). Details: not given.
Type: functional

Row | Structure (SMILES) | MIC
13 | C[C@@H](O)[C@H]1C(=O)N2C(C(=O)O)=C(S[C@@H]3CN[C@H](C(=O)N(C)C)C3)[C@H](C)[C@H]12 [MEROPENEM] | 0.03 µg/mL (≈ 0.0782 µM)

Each compound was assayed on Escherichia coli (assay: Antibacterial activity against Escherichia coli 078). Details: not given.
Type: functional
How it was run: as §1

Row | Structure (SMILES) | MIC
14 | C[C@@H](O)[C@H]1C(=O)N2C(C(=O)O)=C(S[C@@H]3CN[C@H](C(=O)N(C)C)C3)[C@H](C)[C@H]12 [MEROPENEM] | 0.025 µg/mL (≈ 0.0652 µM)

What follows are compounds tested on Escherichia coli (assay: Compound was evaluated for its antibacterial activity against Escherichia coli TEM). Details: not given.
Type: functional

Row | Structure (SMILES) | MIC
15 | C[C@@H](O)[C@H]1C(=O)N2C(C(=O)O)=C(S[C@@H]3CN[C@H](C(=O)N(C)C)C3)[C@H](C)[C@H]12 [MEROPENEM] | 0.016 µg/mL (≈ 0.0417 µM)

The compounds below were run on Salmonella typhimurium (assay: Antibacterial activity against Salmonella Typhimurium). Details: Salmonella enterica.
Type: functional, Salmonella enterica subsp. enterica serovar Typhimurium
How it was run: as §1

Row | Structure (SMILES) | MIC
16 | C[C@@H](O)[C@H]1C(=O)N2C(C(=O)O)=C(S[C@@H]3CN[C@H](C(=O)N(C)C)C3)[C@H](C)[C@H]12 [MEROPENEM] | 0.049 µg/mL (≈ 0.128 µM)

What follows are compounds tested on Salmonella enteritidis (assay: Compound was evaluated for its antibacterial activity against […] enteritidis). Details: Salmonella enterica.
Type: functional, Salmonella enterica subsp. enterica serovar Enteritidis

Row | Structure (SMILES) | MIC
17 | C[C@@H](O)[C@H]1C(=O)N2C(C(=O)O)=C(S[C@@H]3CN[C@H](C(=O)N(C)C)C3)[C@H](C)[C@H]12 [MEROPENEM] | 0.016 µg/mL (≈ 0.0417 µM)

These compounds were tested on Escherichia coli (assay: Compound was evaluated for its antibacterial activity against Escherichia coli DC 2). Details: not given.
Type: functional

Row | Structure (SMILES) | MIC
18 | C[C@@H](O)[C@H]1C(=O)N2C(C(=O)O)=C(S[C@@H]3CN[C@H](C(=O)N(C)C)C3)[C@H](C)[C@H]12 [MEROPENEM] | 0.03 µg/mL (≈ 0.0782 µM)

Each compound was assayed on Pseudomonas aeruginosa (assay: Compound was evaluated for its antibacterial activity against Pseudomonas aeruginosa 2 MDR). Details: not given.
Type: functional

Row | Structure (SMILES) | MIC
19 | C[C@@H](O)[C@H]1C(=O)N2C(C(=O)O)=C(S[C@@H]3CN[C@H](C(=O)N(C)C)C3)[C@H](C)[C@H]12 [MEROPENEM] | 8 µg/mL (≈ 20.9 µM)

Each compound was assayed on Salmonella typhimurium (assay: Compound was evaluated for its antibacterial activity against Salmonella Typhimurium 1). Details: Salmonella enterica.
Type: functional, Salmonella enterica subsp. enterica serovar Typhimurium

Row | Structure (SMILES) | MIC
20 | C[C@@H](O)[C@H]1C(=O)N2C(C(=O)O)=C(S[C@@H]3CN[C@H](C(=O)N(C)C)C3)[C@H](C)[C@H]12 [MEROPENEM] | 0.03 µg/mL (≈ 0.0782 µM)

What follows are compounds tested on Salmonella typhimurium (assay: Compound was evaluated for its antibacterial activity against Salmonella Typhimurium). Details: Salmonella enterica.
Type: functional, Salmonella enterica subsp. enterica serovar Typhimurium

Row | Structure (SMILES) | MIC
21 | C[C@@H](O)[C@H]1C(=O)N2C(C(=O)O)=C(S[C@@H]3CN[C@H](C(=O)N(C)C)C3)[C@H](C)[C@H]12 [MEROPENEM] | 0.03 µg/mL (≈ 0.0782 µM)

Each compound was assayed on Klebsiella oxytoca (assay: Compound was evaluated for its antibacterial activity against Klebsiella oxytoca 1082E). Details: not given.
Type: functional

Row | Structure (SMILES) | MIC
22 | C[C@@H](O)[C@H]1C(=O)N2C(C(=O)O)=C(S[C@@H]3CN[C@H](C(=O)N(C)C)C3)[C@H](C)[C@H]12 [MEROPENEM] | 0.06 µg/mL (≈ 0.156 µM)

What follows are compounds tested on Klebsiella pneumoniae (assay: Compound was evaluated for its antibacterial activity against Klebsiella pneumoniae 1 ESBL). Details: not given.
Type: functional

Row | Structure (SMILES) | MIC
23 | C[C@@H](O)[C@H]1C(=O)N2C(C(=O)O)=C(S[C@@H]3CN[C@H](C(=O)N(C)C)C3)[C@H](C)[C@H]12 [MEROPENEM] | 0.03 µg/mL (≈ 0.0782 µM)

What follows are compounds tested on Salmonella enteritidis (assay: Compound was evaluated for its antibacterial activity against […] enteritidis 1). Details: Salmonella enterica.
Type: functional, Salmonella enterica subsp. enterica serovar Enteritidis

Row | Structure (SMILES) | MIC
24 | C[C@@H](O)[C@H]1C(=O)N2C(C(=O)O)=C(S[C@@H]3CN[C@H](C(=O)N(C)C)C3)[C@H](C)[C@H]12 [MEROPENEM] | 0.016 µg/mL (≈ 0.0417 µM)

Each compound was assayed on Escherichia coli (assay: Compound was evaluated for its antibacterial activity against Escherichia coli CCARM 1108 MDR). Details: not given.
Type: functional

Row | Structure (SMILES) | MIC
25 | C[C@@H](O)[C@H]1C(=O)N2C(C(=O)O)=C(S[C@@H]3CN[C@H](C(=O)N(C)C)C3)[C@H](C)[C@H]12 [MEROPENEM] | 0.03 µg/mL (≈ 0.0782 µM)

What follows are compounds tested on Klebsiella pneumoniae (assay: Compound was evaluated for its antibacterial activity against Klebsiella pneumoniae 5 ESBL). Details: not given.
Type: functional

Row | Structure (SMILES) | MIC
26 | C[C@@H](O)[C@H]1C(=O)N2C(C(=O)O)=C(S[C@@H]3CN[C@H](C(=O)N(C)C)C3)[C@H](C)[C@H]12 [MEROPENEM] | 0.016 µg/mL (≈ 0.0417 µM)
